Values after ≈ are worked out from the molar mass of the structure shown. Active and inactive are the calls of the source. The calls are words filed in the database; no cut-off is given here.
What was measured:
Bacillus subtilis [1] = assay: Antibacterial activity against Bacillus subtilis ATCC 6633 after 24 hrs by two fold serial dilution method; assay type: functional
Escherichia coli [2] = assay: Antibacterial activity against Escherichia coli ATCC 25922 using 100 uL of test compound after 24 hrs by agar well diffusion method; assay type: functional
Method in brief: (§1)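 Agar well diffusion. Nutrient agar was spread with bacterial suspension at 1×10⁸ CFU/mL, and 10 mm wells were cut. Wells were loaded with compound solution made at 200 mg per 1 mL DMSO. Plates were incubated 24 h at 37 °C and inhibition zones were measured. DMSO served as the negative control.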

Aspergillus niger [3] = assay: Antifungal activity against Aspergillus niger after 48 hrs by two fold serial dilution method; assay type: functional
Method in brief: (§2)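 Two-fold serial broth dilution in a suitable broth, run only on compounds giving inhibition zones of at least 16 mm. Final concentrations were […]. Each 5 mL received 0.1 mL inoculum and was incubated 48 h at 28 °C. MIC was the lowest concentration without growth.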

Escherichia coli [4] = assay: Antibacterial activity against Escherichia coli ATCC 25922 after 24 hrs by two fold serial dilution method; assay type: functional
Aspergillus niger [5] = assay: Antifungal activity against Aspergillus niger using 100 uL of test compound after 48 hrs by agar well diffusion method; assay type: functional
Method in brief: as §1, with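 “Sabouraud dextrose” for “Nutrient”, “yeast or fungal” for “bacterial”, “1×10⁶” for “1×10⁸”, “48” for “24”, “28” for “37”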

Saccharomyces cerevisiae [6] = assay: Antifungal activity against Saccharomyces cerevisiae using 100 uL of test compound after 48 hrs by agar well diffusion method; assay type: functional
Method in brief: as §1, with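 “Sabouraud dextrose” for “Nutrient”, “yeast or fungal” for “bacterial”, “1×10⁶” for “1×10⁸”, “48” for “24”, “28” for “37”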

Priestia megaterium [7] = assay: Antibacterial activity against Bacillus megaterium ATCC 9885 after 24 hrs by two fold serial dilution method; assay type: functional
Bacillus subtilis [8] = assay: Antibacterial activity against Bacillus subtilis ATCC 6633 using 100 uL of test compound after 24 hrs by agar well diffusion method; assay type: functional; method in brief: as §1
Pseudomonas aeruginosa [9] = assay: Antibacterial activity against Pseudomonas aeruginosa ATCC 27953 using 100 uL of test compound after 24 hrs by agar well diffusion method; assay type: functional; method in brief: as §1
Saccharomyces cerevisiae [10] = assay: Antifungal activity against Saccharomyces cerevisiae after 48 hrs by two fold serial dilution method; assay type: functional; method in brief: as §2
Candida albicans [11] = assay: Antifungal activity against Candida albicans NRRL Y-477 using 100 uL of test compound after 48 hrs by agar well diffusion method; assay type: functional
Method in brief: as §1, with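 “Sabouraud dextrose” for “Nutrient”, “yeast or fungal” for “bacterial”, “1×10⁶” for “1×10⁸”, “48” for “24”, “28” for “37”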

Micrococcus luteus [12] = assay: Antibacterial activity against Sarcina lutea after 24 hrs by two fold serial dilution method; assay type: functional
Staphylococcus aureus [13] = assay: Antibacterial activity against Staphylococcus aureus ATCC 29213 after 24 hrs by two fold serial dilution method; assay type: functional
[14] = Antioxidant activity assessed as DPPH free radical scavenging activity by spectrophotometric assay; assay type: physicochemical
Method in brief: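 Sample solutions at several concentrations were added to 0.004% DPPH in methanol and incubated 60 min in the dark. Absorbance was read at 517 nm against a blank. Inhibition % = (A_blank − A_sample)/A_blank × 100, where the control contained all reagents except the test compound.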

Klebsiella pneumoniae [15] = assay: Antibacterial activity against Klebsiella pneumoniae ATCC 13883 using 100 uL of test compound after 24 hrs by agar well diffusion method; assay type: functional; method in brief: as §1
Staphylococcus aureus [16] = assay: Antibacterial activity against Staphylococcus aureus ATCC 29213 using 100 uL of test compound after 24 hrs by agar well diffusion method; assay type: functional; method in brief: as §1
Klebsiella pneumoniae [17] = assay: Antibacterial activity against Klebsiella pneumoniae ATCC 13883 after 24 hrs by two fold serial dilution method; assay type: functional
Micrococcus luteus [18] = assay: Antibacterial activity against Sarcina lutea using 100 uL of test compound after 24 hrs by agar well diffusion method; assay type: functional; method in brief: as §1
Priestia megaterium [19] = assay: Antibacterial activity against Bacillus megaterium ATCC 9885 using 100 uL of test compound after 24 hrs by agar well diffusion method; assay type: functional; method in brief: as §1
Candida albicans [20] = assay: Antifungal activity against Candida albicans NRRL Y-477 after 48 hrs by two fold serial dilution method; assay type: functional; method in brief: as §2
Pseudomonas aeruginosa [21] = assay: Antibacterial activity against Pseudomonas aeruginosa ATCC 27953 after 24 hrs by two fold serial dilution method; assay type: functional

O=C(Cn1cc(COC(Cc2cn(CC(=O)c3ccc(Br)cc3)nn2)c2ccc(S(=O)(=O)c3ccccc3)cc2)nn1)c1ccc(Br)cc1 (stereo not given)
MIC (Bacillus subtilis [1]; ATCC 6633, 24 h): 200 µg/mL (≈ 249 µM) | diameter of the inhibition zone (DIZ) (Escherichia coli [2]): 17 mm | MIC (Aspergillus niger [3]): 200 µg/mL (≈ 249 µM) | MIC (Escherichia coli [4]; ATCC 25922, 24 h): 200 µg/mL (≈ 249 µM) | diameter of the inhibition zone (DIZ) (Aspergillus niger [5]): 20 mm | diameter of the inhibition zone (DIZ) (Saccharomyces cerevisiae [6]): 20 mm | MIC (Priestia megaterium [7]; ATCC 9885, 24 h): 200 µg/mL (≈ 249 µM) | diameter of the inhibition zone (DIZ) (Bacillus subtilis [8]): 17 mm | diameter of the inhibition zone (DIZ) (Pseudomonas aeruginosa [9]): inactive | MIC (Saccharomyces cerevisiae [10]): 200 µg/mL (≈ 249 µM) | diameter of the inhibition zone (DIZ) (Candida albicans [11]): 21 mm | MIC (Micrococcus luteus [12]): 200 µg/mL (≈ 249 µM) | MIC (Staphylococcus aureus [13]; ATCC 29213, 24 h): 200 µg/mL (≈ 249 µM) | IC50 [14]: 150 µg/mL (≈ 186 µM) | diameter of the inhibition zone (DIZ) (Klebsiella pneumoniae [15]): inactive | diameter of the inhibition zone (DIZ) (Staphylococcus aureus [16]): 17 mm | MIC (Klebsiella pneumoniae [17]): inactive | diameter of the inhibition zone (DIZ) (Micrococcus luteus [18]): 22 mm | diameter of the inhibition zone (DIZ) (Priestia megaterium [19]): 20 mm | MIC (Candida albicans [20]; NRRL Y-477, 48 h): 200 µg/mL (≈ 249 µM) | MIC (Pseudomonas aeruginosa [21]): inactive

O=C(Cn1cc(COC(Cc2cn(CC(=O)c3ccccc3)nn2)c2ccc(S(=O)(=O)c3ccccc3)cc2)nn1)c1ccccc1 (stereo not given)
MIC (Bacillus subtilis [1]; ATCC 6633, 24 h): 200 µg/mL (≈ 309 µM) | diameter of the inhibition zone (DIZ) (Escherichia coli [2]): 20 mm | MIC (Aspergillus niger [3]): 200 µg/mL (≈ 309 µM) | MIC (Escherichia coli [4]; ATCC 25922, 24 h): 200 µg/mL (≈ 309 µM) | diameter of the inhibition zone (DIZ) (Aspergillus niger [5]): 20 mm | diameter of the inhibition zone (DIZ) (Saccharomyces cerevisiae [6]): 22 mm | MIC (Priestia megaterium [7]; ATCC 9885, 24 h): 200 µg/mL (≈ 309 µM) | diameter of the inhibition zone (DIZ) (Bacillus subtilis [8]): 17 mm | diameter of the inhibition zone (DIZ) (Pseudomonas aeruginosa [9]): 23 mm | MIC (Saccharomyces cerevisiae [10]): 200 µg/mL (≈ 309 µM) | diameter of the inhibition zone (DIZ) (Candida albicans [11]): 23 mm | MIC (Micrococcus luteus [12]): 100 µg/mL (≈ 155 µM) | MIC (Staphylococcus aureus [13]; ATCC 29213, 24 h): 100 µg/mL (≈ 155 µM) | IC50 [14]: 175 µg/mL (≈ 271 µM) | diameter of the inhibition zone (DIZ) (Klebsiella pneumoniae [15]): 15 mm | diameter of the inhibition zone (DIZ) (Staphylococcus aureus [16]): 24 mm | MIC (Klebsiella pneumoniae [17]; ATCC 13883, 24 h): 100 µg/mL (≈ 155 µM) | diameter of the inhibition zone (DIZ) (Micrococcus luteus [18]): 24 mm | diameter of the inhibition zone (DIZ) (Priestia megaterium [19]): 20 mm | MIC (Candida albicans [20]; NRRL Y-477, 48 h): 200 µg/mL (≈ 309 µM) | MIC (Pseudomonas aeruginosa [21]): 100 µg/mL (≈ 155 µM)

O=C(Cn1cc(COC(Cc2cn(CC(=O)c3ccc(F)cc3)nn2)c2ccc(S(=O)(=O)c3ccccc3)cc2)nn1)c1ccc(F)cc1 (stereo not given)
MIC (Bacillus subtilis [1]; ATCC 6633, 24 h): 200 µg/mL (≈ 293 µM) | diameter of the inhibition zone (DIZ) (Escherichia coli [2]): 14 mm | MIC (Aspergillus niger [3]): 50 µg/mL (≈ 73.2 µM) | MIC (Escherichia coli [4]): inactive | diameter of the inhibition zone (DIZ) (Aspergillus niger [5]): 32 mm | diameter of the inhibition zone (DIZ) (Saccharomyces cerevisiae [6]): 19 mm | MIC (Priestia megaterium [7]; ATCC 9885, 24 h): 200 µg/mL (≈ 293 µM) | diameter of the inhibition zone (DIZ) (Bacillus subtilis [8]): 19 mm | diameter of the inhibition zone (DIZ) (Pseudomonas aeruginosa [9]): 15 mm | MIC (Saccharomyces cerevisiae [10]): 200 µg/mL (≈ 293 µM) | diameter of the inhibition zone (DIZ) (Candida albicans [11]): 22 mm | MIC (Micrococcus luteus [12]): 200 µg/mL (≈ 293 µM) | MIC (Staphylococcus aureus [13]; ATCC 29213, 24 h): 100 µg/mL (≈ 146 µM) | IC50 [14]: 275 µg/mL (≈ 403 µM) | diameter of the inhibition zone (DIZ) (Klebsiella pneumoniae [15]): 16 mm | diameter of the inhibition zone (DIZ) (Staphylococcus aureus [16]): 26 mm | MIC (Klebsiella pneumoniae [17]; ATCC 13883, 24 h): 200 µg/mL (≈ 293 µM) | diameter of the inhibition zone (DIZ) (Micrococcus luteus [18]): 20 mm | diameter of the inhibition zone (DIZ) (Priestia megaterium [19]): 17 mm | MIC (Candida albicans [20]; NRRL Y-477, 48 h): 200 µg/mL (≈ 293 µM) | MIC (Pseudomonas aeruginosa [21]): inactive

O=C(Cn1cc(CC(O)c2ccc(S(=O)(=O)c3ccccc3)cc2)nn1)c1ccccc1 (stereo not given)
MIC (Bacillus subtilis [1]; ATCC 6633, 24 h): 200 µg/mL (≈ 447 µM) | diameter of the inhibition zone (DIZ) (Escherichia coli [2]): 17 mm | MIC (Aspergillus niger [3]): 100 µg/mL (≈ 223 µM) | MIC (Escherichia coli [4]; ATCC 25922, 24 h): 200 µg/mL (≈ 447 µM) | diameter of the inhibition zone (DIZ) (Aspergillus niger [5]): 29 mm | diameter of the inhibition zone (DIZ) (Saccharomyces cerevisiae [6]): inactive | MIC (Priestia megaterium [7]): inactive | diameter of the inhibition zone (DIZ) (Bacillus subtilis [8]): 19 mm | diameter of the inhibition zone (DIZ) (Pseudomonas aeruginosa [9]): 20 mm | MIC (Saccharomyces cerevisiae [10]): inactive | diameter of the inhibition zone (DIZ) (Candida albicans [11]): 12 mm | MIC (Micrococcus luteus [12]): 200 µg/mL (≈ 447 µM) | MIC (Staphylococcus aureus [13]): inactive | IC50 [14]: 425 µg/mL (≈ 950 µM) | diameter of the inhibition zone (DIZ) (Klebsiella pneumoniae [15]): 22 mm | diameter of the inhibition zone (DIZ) (Staphylococcus aureus [16]): 14 mm | MIC (Klebsiella pneumoniae [17]; ATCC 13883, 24 h): 200 µg/mL (≈ 447 µM) | diameter of the inhibition zone (DIZ) (Micrococcus luteus [18]): 20 mm | diameter of the inhibition zone (DIZ) (Priestia megaterium [19]): inactive | MIC (Candida albicans [20]): inactive | MIC (Pseudomonas aeruginosa [21]): 200 µg/mL (≈ 447 µM)

O=C(Cn1cc(COC(Cc2cn(CC(=O)c3ccc(S(=O)(=O)c4ccccc4)cc3)nn2)c2ccc(S(=O)(=O)c3ccccc3)cc2)nn1)c1ccc(S(=O)(=O)c2ccccc2)cc1 (stereo not given)
MIC (Bacillus subtilis [1]): inactive | diameter of the inhibition zone (DIZ) (Escherichia coli [2]): inactive | MIC (Aspergillus niger [3]): 100 µg/mL (≈ 108 µM) | MIC (Escherichia coli [4]): inactive | diameter of the inhibition zone (DIZ) (Aspergillus niger [5]): 20 mm | diameter of the inhibition zone (DIZ) (Saccharomyces cerevisiae [6]): inactive | MIC (Priestia megaterium [7]): inactive | diameter of the inhibition zone (DIZ) (Bacillus subtilis [8]): 14 mm | diameter of the inhibition zone (DIZ) (Pseudomonas aeruginosa [9]): 14 mm | MIC (Saccharomyces cerevisiae [10]): inactive | diameter of the inhibition zone (DIZ) (Candida albicans [11]): 14 mm | MIC (Micrococcus luteus [12]): 200 µg/mL (≈ 216 µM) | MIC (Staphylococcus aureus [13]; ATCC 29213, 24 h): 200 µg/mL (≈ 216 µM) | IC50 [14]: 600 µg/mL (≈ 647 µM) | diameter of the inhibition zone (DIZ) (Klebsiella pneumoniae [15]): 13 mm | diameter of the inhibition zone (DIZ) (Staphylococcus aureus [16]): 17 mm | MIC (Klebsiella pneumoniae [17]): inactive | diameter of the inhibition zone (DIZ) (Micrococcus luteus [18]): 19 mm | diameter of the inhibition zone (DIZ) (Priestia megaterium [19]): inactive | MIC (Candida albicans [20]): inactive | MIC (Pseudomonas aeruginosa [21]): inactive

— ChEMBL document CHEMBL3351505, “Ultrasound-assisted synthesis of novel 1,2,3-triazoles coupled diaryl sulfone moieties by the CuAAC reaction, and biological evaluation of them as antioxidant and antimicrobial agents” (Eur J Med Chem, 2014)
